Results: paper PMC6226115 (Clinical and Translational Science, 2018)
“And” between values parts separate entries of the source, which are not always exact repeats. Equal entries are not always repeated. “Also recorded” adds a separate entry of the source.

Tests used:
[1] = system: glycine in CSF; test: Phase I pharmacodynamics: glycine in CSF; assay type: in vivo, human; conditions: for E 14, increase in glycine in CSF from baseline at 14 hours: 14 h after first dose; for E 14, increase in glycine in CSF from baseline at 14 hours / E max, maximum increase in glycine in CSF from baseline / Ratio of AUECdiff, 0–14 (glycine in CSF) / E 312, increase in glycine in CSF from baseline at 312 hours: mean (SD); for E max, maximum increase in glycine in CSF from baseline / Ratio of AUECdiff, 0–14 (glycine in CSF): after first dose; for E 312, increase in glycine in CSF from baseline at 312 hours: before last dose (steady state trough)
Outline: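 Healthy male volunteers took 5, 10, 25 or 50 mg orally each morning for 14 days in sequential ascending groups. CSF was drawn by lumbar catheter: three predose samples ~30 min apart, then hourly to 14 h after the first dose. A single lumbar puncture was taken before the day-14 dose. Glycine was measured by validated HPLC-MS/MS as its Marfey's derivative and expressed as % change from baseline (mean of three predose values).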

[2] = Phase I safety and tolerability; assay type: in vivo, human
Outline: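 In a nonrandomised, open-label phase I study, healthy men received 5, 10, 25 or 50 mg once daily for 14 days, with CSF sampled through a lumbar catheter. Safety was scored as the number of subjects with adverse events and summarised descriptively.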

[3] = 5 mg once daily for 14 days (n = 6)
[4] = 10 mg once daily for 14 days (n = 6)
[5] = 25 mg once daily for 14 days (n = 8)
[6] = 50 mg once daily for 14 days (n = 5)
[7] = total on-treatment, all doses (n = 25)

For `C[C@@H](Oc1ccc(S(C)(=O)=O)cc1C(=O)N1C[C@@H]2C[C@]2(c2cc(C(F)(F)F)on2)C1)C(F)(F)F` [BI 425809], the “E 14, increase in glycine in CSF from baseline at 14 hours” value (from here on “E 14, increase in glycine in CSF”) ([1]; 5 mg, N = 6) was 18.0 (32.1) %, the “E max, maximum increase in glycine in CSF from baseline” value (from here on “E max, maximum increase in glycine”) ([1]; 5 mg, N = 6) was 35.3 (26.4) % and the “Ratio of AUECdiff, 0–14 (glycine in CSF)” value ([1]; 5 mg, N = 6) was 16.0 (17.4) %. The “E 312, increase in glycine in CSF from baseline at 312 hours” value (shortened to “E 312, increase in glycine in CSF”) ([1]; 10 mg once daily, N = 4) was 57% and 57.0 (48.3) %, the “E 14, increase in glycine in CSF” value ([1]; 10 mg, N = 6) was 39.8 (14.5) % and the “E max, maximum increase in glycine” value ([1]; 10 mg, N = 6) was 62.3 (15.3) %. The “Ratio of AUECdiff, 0–14 (glycine in CSF)” value ([1]; 10 mg, N = 6) was 37.0 (12.1) %, the “E 312, increase in glycine in CSF” value ([1]; 25 mg once daily, N = 6) was 38% and 37.9 (45.8) % and the “E 14, increase in glycine in CSF” value ([1]; 25 mg, N = 6) was 60.9 (60.7) %. For the same molecule, the “Ratio of AUECdiff, 0–14 (glycine in CSF)” value ([1]; 25 mg, N = 6) was 53.0 (30.5) %, the “E max, maximum increase in glycine” value ([1]; 25 mg, N = 8) was 136 (107) % and the “E 312, increase in glycine in CSF” value ([1]; 50 mg once daily, N = 5) was 123% and 123 (52.5) %. The “E 14, increase in glycine in CSF” value ([1]; 50 mg, N = 5) was 50.6 (33.8) %, the “E max, maximum increase in glycine” value ([1]; 50 mg, N = 5) was 91.9 (89.9) % and the “Ratio of AUECdiff, 0–14 (glycine in CSF)” value ([1]; 50 mg, N = 5) was 47.0 (35.3) %. For the same molecule, the “Time at which CSF glycine levels reached their maximum” value ([1]; healthy volunteers, single oral doses, over dose groups) was 6 to 10 h, the “Abdominal pain, subjects with AE” value [2, 3] was 0 n (%) and the “Back pain, subjects with AE” value [2, 3] was 3 (50.0) n (%). The “Catheter site pain, subjects with AE” value [2, 3] was 1 (16.7) n (%), the “Diarrhea, subjects with AE” value [2, 3] was 0 n (%) and the “Dizziness, subjects with AE” value [2, 3] was 0 n (%). The “Dry mouth, subjects with AE” value [2, 3] was 0 n (%), the “Fatigue, subjects with AE” value [2, 3] was 0 n (%) and the “Gingivitis, subjects with AE” value [2, 3] was 0 n (%). For the same molecule, the “Muscle spasms, subjects with AE” value [2, 3] was 1 (16.7) n (%), the “Musculoskeletal stiffness, subjects with AE” value (“Musculoskeletal stiffness” for short) [2, 3] was 0 n (%) and the “Nasopharyngitis, subjects with AE” value [2, 3] was 0 n (%). The “Nausea, subjects with AE” value [2, 3] was 1 (16.7) n (%), the “Neck pain, subjects with AE” value [2, 3] was 0 n (%) and the “Paraesthesia, subjects with AE” value [2, 3] was 1 (16.7) n (%). The “Procedural headache, subjects with AE” value [2, 3] was 4 (66.7) n (%), the “Procedural pain, subjects with AE” value [2, 3] was 0 n (%) and the “Somnolence, subjects with AE” value [2, 3] was 1 (16.7) n (%). The “Tension headache, subjects with AE” value [2, 3] was 0 n (%), the “Total with AEs (treatment-emergent)” value [2, 3] was 5 (83.3) n (%) and the “Upper abdominal pain, subjects with AE” value [2, 3] was 0 n (%). The “Vomiting, subjects with AE” value [2, 3] was 1 (16.7) n (%), the “Wound, subjects with AE” value [2, 3] was 0 n (%) and the “Abdominal pain, subjects with AE” value [2, 4] was 0 n (%). The “Back pain, subjects with AE” value [2, 4] was 0 n (%), the “Catheter site pain, subjects with AE” value [2, 4] was 0 n (%) and the “Diarrhea, subjects with AE” value [2, 4] was 0 n (%). For the same molecule, the “Dizziness, subjects with AE” value [2, 4] was 1 (16.7) n (%), the “Dry mouth, subjects with AE” value [2, 4] was 0 n (%) and the “Fatigue, subjects with AE” value [2, 4] was 0 n (%). The “Gingivitis, subjects with AE” value [2, 4] was 1 (16.7) n (%), the “Muscle spasms, subjects with AE” value [2, 4] was 0 n (%) and the “Musculoskeletal stiffness” value [2, 4] was 0 n (%). For the same molecule, the “Nasopharyngitis, subjects with AE” value [2, 4] was 0 n (%), the “Nausea, subjects with AE” value [2, 4] was 2 (33.3) n (%) and the “Neck pain, subjects with AE” value [2, 4] was 1 (16.7) n (%). The “Paraesthesia, subjects with AE” value [2, 4] was 0 n (%), the “Procedural headache, subjects with AE” value [2, 4] was 4 (66.7) n (%) and the “Procedural pain, subjects with AE” value [2, 4] was 0 n (%). For the same molecule, the “Somnolence, subjects with AE” value [2, 4] was 0 n (%), the “Tension headache, subjects with AE” value [2, 4] was 0 n (%) and the “Total with AEs (treatment-emergent)” value [2, 4] was 5 (83.3) n (%). For the same molecule, the “Upper abdominal pain, subjects with AE” value [2, 4] was 0 n (%), the “Vomiting, subjects with AE” value [2, 4] was 1 (16.7) n (%) and the “Wound, subjects with AE” value [2, 4] was 1 (16.7) n (%). For the same molecule, the “Abdominal pain, subjects with AE” value [2, 5] was 1 (12.5) n (%), the “Back pain, subjects with AE” value [2, 5] was 4 (50.0) n (%) and the “Catheter site pain, subjects with AE” value [2, 5] was 0 n (%). For the same molecule, the “Diarrhea, subjects with AE” value [2, 5] was 1 (12.5) n (%), the “Dizziness, subjects with AE” value [2, 5] was 1 (12.5) n (%) and the “Dry mouth, subjects with AE” value [2, 5] was 1 (12.5) n (%). For the same molecule, the “Fatigue, subjects with AE” value [2, 5] was 1 (12.5) n (%), the “Gingivitis, subjects with AE” value [2, 5] was 0 n (%) and the “Muscle spasms, subjects with AE” value [2, 5] was 0 n (%). For the same molecule, the “Musculoskeletal stiffness” value [2, 5] was 1 (12.5) n (%), the “Nasopharyngitis, subjects with AE” value [2, 5] was 0 n (%) and the “Nausea, subjects with AE” value [2, 5] was 2 (25.0) n (%). The “Neck pain, subjects with AE” value [2, 5] was 1 (12.5) n (%), the “Paraesthesia, subjects with AE” value [2, 5] was 0 n (%) and the “Procedural headache, subjects with AE” value [2, 5] was 5 (62.5) n (%). For the same molecule, the “Procedural pain, subjects with AE” value [2, 5] was 1 (12.5) n (%), the “Somnolence, subjects with AE” value [2, 5] was 0 n (%) and the “Tension headache, subjects with AE” value [2, 5] was 1 (12.5) n (%). The “Total with AEs (treatment-emergent)” value [2, 5] was 8 (100.0) n (%), the “Upper abdominal pain, subjects with AE” value [2, 5] was 1 (12.5) n (%) and the “Vomiting, subjects with AE” value [2, 5] was 2 (25.0) n (%). For the same molecule, the “Wound, subjects with AE” value [2, 5] was 0 n (%), the “Abdominal pain, subjects with AE” value [2, 6] was 0 n (%) and the “Back pain, subjects with AE” value [2, 6] was 1 (20.0) n (%). For the same molecule, the “Catheter site pain, subjects with AE” value [2, 6] was 0 n (%), the “Diarrhea, subjects with AE” value [2, 6] was 0 n (%) and the “Dizziness, subjects with AE” value [2, 6] was 0 n (%). For the same molecule, the “Dry mouth, subjects with AE” value [2, 6] was 0 n (%), the “Fatigue, subjects with AE” value [2, 6] was 1 (20.0) n (%) and the “Gingivitis, subjects with AE” value [2, 6] was 0 n (%). For the same molecule, the “Muscle spasms, subjects with AE” value [2, 6] was 0 n (%), the “Musculoskeletal stiffness” value [2, 6] was 0 n (%) and the “Nasopharyngitis, subjects with AE” value [2, 6] was 1 (20.0) n (%). For the same molecule, the “Nausea, subjects with AE” value [2, 6] was 0 n (%), the “Neck pain, subjects with AE” value [2, 6] was 1 (20.0) n (%) and the “Paraesthesia, subjects with AE” value [2, 6] was 0 n (%). For the same molecule, the “Procedural headache, subjects with AE” value [2, 6] was 3 (60.0) n (%), the “Procedural pain, subjects with AE” value [2, 6] was 0 n (%) and the “Somnolence, subjects with AE” value [2, 6] was 0 n (%). The “Tension headache, subjects with AE” value [2, 6] was 0 n (%), the “Total with AEs (treatment-emergent)” value [2, 6] was 4 (80.0) n (%) and the “Upper abdominal pain, subjects with AE” value [2, 6] was 0 n (%). For the same molecule, the “Vomiting, subjects with AE” value [2, 6] was 0 n (%), the “Wound, subjects with AE” value [2, 6] was 0 n (%) and the “AEs of special interest, deaths, serious AEs on-treatment” value ([2]; healthy male volunteers, 5 to 50 mg for 14 days) was “no protocol‐specified AEs of special interest, deaths, or other serious AEs reported”. The “Safety and tolerability (in words)” value ([2]; healthy male volunteers, multiple oral doses 5 to 50 mg for 14 days) was “safe and well tolerated; also recorded: generally well tolerated; also recorded: well tolerated, with no indication of safety concerns”, the “Subjects reporting back pain” value ([2]; of the 25 subjects treated (8 subjects)) was 32.0% and the “Subjects reporting procedural headache” value ([2]; of the 25 subjects treated (16 subjects)) was 64.0%. The “Subjects reporting at least one treatment-emergent AE” value ([2]; of the 25 subjects treated (22 subjects)) was 88.0%, the “Abdominal pain, subjects with AE” value [2, 7] was 1 (4.0) n (%) and the “Back pain, subjects with AE” value [2, 7] was 8 (32.0) n (%). For the same molecule, the “Catheter site pain, subjects with AE” value [2, 7] was 1 (4.0) n (%), the “Diarrhea, subjects with AE” value [2, 7] was 1 (4.0) n (%) and the “Dizziness, subjects with AE” value [2, 7] was 2 (8.0) n (%). For the same molecule, the “Dry mouth, subjects with AE” value [2, 7] was 1 (4.0) n (%), the “Fatigue, subjects with AE” value [2, 7] was 2 (8.0) n (%) and the “Gingivitis, subjects with AE” value [2, 7] was 1 (4.0) n (%). The “Muscle spasms, subjects with AE” value [2, 7] was 1 (4.0) n (%), the “Musculoskeletal stiffness” value [2, 7] was 1 (4.0) n (%) and the “Nasopharyngitis, subjects with AE” value [2, 7] was 1 (4.0) n (%). The “Nausea, subjects with AE” value [2, 7] was 5 (20.0) n (%), the “Neck pain, subjects with AE” value [2, 7] was 3 (12.0) n (%) and the “Paraesthesia, subjects with AE” value [2, 7] was 1 (4.0) n (%). For the same molecule, the “Procedural headache, subjects with AE” value [2, 7] was 16 (64.0) n (%), the “Procedural pain, subjects with AE” value [2, 7] was 1 (4.0) n (%) and the “Somnolence, subjects with AE” value [2, 7] was 1 (4.0) n (%). For the same molecule, the “Tension headache, subjects with AE” value [2, 7] was 1 (4.0) n (%), the “Total with AEs (treatment-emergent)” value [2, 7] was 22 (88.0) n (%) and the “Upper abdominal pain, subjects with AE” value [2, 7] was 1 (4.0) n (%). For the same molecule, the “Vomiting, subjects with AE” value [2, 7] was 4 (16.0) n (%), the “Wound, subjects with AE” value [2, 7] was 1 (4.0) n (%) and the “Subjects who discontinued due to AEs” value ([2]; two subjects of 25 (5-mg and 10-mg dose groups), AEs not considered drug-related) was 8.0%.
